Laboratory results taken from PubChem BioAssay.
Active and inactive are the calls of the source.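 Rule for the calls, unless noted: active = Her2 level under about 52% in both replicate screens, with viability over 70% of control (limit read from the data); inconclusive = Her2 under the limit in one screen only, or viability under 70%; inactive = Her2 level above the set limit.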

Assays:
[1] = reducers of endogenous Her2 protein level, primary screen, SKBR3 breast tumor cells, AlphaScreen, ATP viability (AID 461); conditions: 18-24 h, measured here: SKBR3 viability, ATP luminescence, at 10 µM;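 for Her2 level: lower value means less Her2 protein in the cells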;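 for viability: percent of carrier control wells set as 100% viability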
[2] = target: Receptor tyrosine-protein kinase erbB-2 (Homo sapiens) (UniProt P04626); assay: as above; conditions: 18-24 h, at 10 µM, stronger effect = lower value
Receptor tyrosine-protein kinase erbB-2 (Homo sapiens), sequence (P04626 whole entry, looked up): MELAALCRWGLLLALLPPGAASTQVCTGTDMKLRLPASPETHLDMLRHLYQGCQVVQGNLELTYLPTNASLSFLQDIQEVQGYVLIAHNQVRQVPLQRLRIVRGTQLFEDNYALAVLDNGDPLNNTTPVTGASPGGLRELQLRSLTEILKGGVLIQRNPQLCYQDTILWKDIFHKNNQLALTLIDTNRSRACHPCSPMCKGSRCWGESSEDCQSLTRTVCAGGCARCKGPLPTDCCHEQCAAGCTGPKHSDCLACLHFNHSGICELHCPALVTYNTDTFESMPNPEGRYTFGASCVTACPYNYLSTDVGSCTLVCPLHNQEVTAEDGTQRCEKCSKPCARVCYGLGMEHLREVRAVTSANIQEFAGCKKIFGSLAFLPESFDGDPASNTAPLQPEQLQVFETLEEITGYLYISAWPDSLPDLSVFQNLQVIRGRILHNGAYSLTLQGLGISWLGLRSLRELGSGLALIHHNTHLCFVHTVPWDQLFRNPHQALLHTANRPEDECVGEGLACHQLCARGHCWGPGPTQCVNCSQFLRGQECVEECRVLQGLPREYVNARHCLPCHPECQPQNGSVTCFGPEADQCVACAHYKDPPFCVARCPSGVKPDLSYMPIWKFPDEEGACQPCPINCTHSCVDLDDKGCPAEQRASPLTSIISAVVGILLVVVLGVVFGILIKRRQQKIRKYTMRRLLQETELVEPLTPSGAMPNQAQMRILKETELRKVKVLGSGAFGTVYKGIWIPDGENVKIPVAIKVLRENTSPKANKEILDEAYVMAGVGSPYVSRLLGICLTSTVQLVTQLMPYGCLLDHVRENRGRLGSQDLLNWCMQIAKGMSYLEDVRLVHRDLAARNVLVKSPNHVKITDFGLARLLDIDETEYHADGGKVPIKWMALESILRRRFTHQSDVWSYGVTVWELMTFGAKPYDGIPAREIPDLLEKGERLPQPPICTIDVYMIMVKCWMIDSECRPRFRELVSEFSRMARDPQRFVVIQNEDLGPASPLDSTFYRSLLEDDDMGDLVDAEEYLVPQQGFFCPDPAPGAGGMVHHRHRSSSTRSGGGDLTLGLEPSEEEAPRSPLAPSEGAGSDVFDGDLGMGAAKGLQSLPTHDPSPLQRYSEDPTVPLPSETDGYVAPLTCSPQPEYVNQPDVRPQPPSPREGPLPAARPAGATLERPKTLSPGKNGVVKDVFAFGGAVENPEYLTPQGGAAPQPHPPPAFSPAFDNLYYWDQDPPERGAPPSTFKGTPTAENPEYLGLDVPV

[3] = SK-BR-3 cell growth inhibitors, pilot screen, 24 h, human (AID 572;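 active = viability at or below 10% of carrier control in both of two separate runs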;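 note: compound exposure lasted between 18 and 24 h rather than exactly 24 h; 100% = carrier-treated control wells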); conditions: SK-BR-3 viability, CellTiter-Glo luminescence, at 10 µM, stronger effect = lower value
[4] = HUVEC growth inhibition – cell-based, human, primary screen (AID 575;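 active = viability at or below 30% in both replicate assays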;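 note: 100% = median of untreated cell wells with 0.1% DMSO on each plate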); conditions: HUVEC proliferation, CellTiter-Glo luminescence, 72 h; at 10 µM; stronger effect = lower value
Summary of the method: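 material = primary HUVEC, no more than 12 passages | input = 1250 cells per well | controls = vehicle and MePR control wells | measured by = CTG luminescence | times = 72 h compound incubation | format = collagen-coated 384-well format | read-out = % viability vs DMSO wells | doses = single 10 µM dose, 0.1% DMSO, from 5x medium stock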

[5] = growth inhibitors of H69AR lung tumor, primary screen, human, duplicate replicates (AID 580;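 active = viability at or under a set limit in both replicates, limit being median viability minus 3 SD, cut at about 48% in these data, passing the limit was not always enough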;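 note: 100% = mean luminescence of untreated wells and 0% = no signal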); conditions: H69AR lung tumor cells viability, ATP luminescence, 72 h; at 10 µM; stronger effect = lower value
[6] = reversal of MRP1-mediated doxorubicin resistance, pilot screen, H69AR cells, doxorubicin co-treatment (AID 601;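 active = viability loss from added drug above about 55%, and viability with drug at most 40%, in both replicates, limit read from the data, passing the limit was not always enough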); conditions: CellTiter-Glo, 72 h, at 10 µM; for differential viability (reversal): stronger effect = higher value
[7] = 384-well plate pilot, post-Golgi transport modulator project, inhibition of yeast transport mutant growth (AID 636; in the data active = inhibition above about 31%); conditions: absorbance 615 nm, about 18 h, stronger effect = higher value
[8] = growth suppression of yeast trafficking mutant, preliminary HTS, modulators of trafficking downstream of Golgi apparatus project, 1536-format plate, OD 615 nm (AID 637; in the data active = inhibition above about 30%); conditions: yeast transport mutant growth, absorbance 615 nm, 18 h; stronger effect = higher value
[9] = H69AR cells + 2 uM doxorubicin, measured here: viability with 2 uM doxorubicin, stronger effect = lower value
[10] = H69AR cells, compound alone cytotoxicity

Row | Compound | viability [1] | Her2 level [2] | viability [3] | viability [4] | viability [5] | differential viability (reversal) ([6]; H69AR cells + 2 uM doxorubicin) | viability [6, 9] | viability [6, 10] | inhibition [7] | inhibition [8]
1 | O=C1CC2CS(=O)(=O)CC2N1c1ccc(Oc2ccccc2)cc1 (stereo not given) | 99% | 87% (inactive) | 99% (inactive) | 78.6% (inactive) | 95.6% (inactive) | -2.44% (inactive) | 98% | 95.6% | -5.47% (inactive) | 3.11% (inactive)
2 | CC1(C)CNC(=O)CC(C)(C)N1O | 90% | 129% (inactive) | 90% (inactive) | 101% (inactive) | 95.6% (inactive) | 3.01% (inactive) | 92.6% | 95.6% | -1.43% (inactive) | 0% (inactive)
3 | COc1ccc(N2CCN(C(=O)C(OC(C)=O)c3ccccc3)CC2)cc1 (stereo not given) | 96.5% | 99% (inactive) | 96.5% (inactive) | 89.4% (inactive) | 97% (inactive) | 2.1% (inactive) | 94.9% | 97% | -0.53% (inactive) | -2.38% (inactive)
4 | COC(=O)c1cccc(NC(=O)CSc2nnc(COc3ccc(C#N)cc3)n2-c2ccccc2)c1 | 92% | 112% (inactive) | 92% (inactive) | 105% (inactive) | 87.8% (inactive) | -1.66% (inactive) | 89.4% | 87.8% | 3.38% (inactive) | -3.02% (inactive)
5 | COC(=O)c1cc(-c2c(C)oc3cc(O)ccc3c2=O)c(C)o1 | 100% | 90.5% (inactive) | 100% (inactive) | 91.3% (inactive) | 84.9% (inactive) | -6.25% (inactive) | 91.1% | 84.9% | -4.94% (inactive) | -1.27% (inactive)
6 | O=c1oc2ccccc2c2nccnc12 | 93.5% | 115% (inactive) | 93.5% (inactive) | 103% (inactive) | 96.5% (inactive) | 5.08% (inactive) | 91.4% | 96.5% | -0.13% (inactive) | -9.5% (inactive)
7 | Cc1ncoc1C(=O)Nc1cccc(Cl)c1C | 104% | 114% (inactive) | 104% (inactive) | 113% (inactive) | 101% (inactive) | 15.6% (inactive) | 85.1% | 101% | -3.78% (inactive) | 0.33% (inactive)
8 | Cn1c(=O)c2c(nc(SCc3nn[nH]n3)n2Cc2ccccc2F)n(C)c1=O | 97.5% | 97% (inactive) | 97.5% (inactive) | 94.4% (inactive) | 90.9% (inactive) | -2.83% (inactive) | 93.7% | 90.9% | -0.13% (inactive) | 1.27% (inactive)
9 | O=C(OCC#CCSc1nnc(-c2ccncc2)o1)c1cccs1 | 118% | 102% (inactive) | 118% (inactive) | 88.2% (inactive) | 82% (inactive) | -1.25% (inactive) | 83.3% | 82% | -4.67% (inactive) | 1.43% (inactive)
10 | CCOc1ccc(-n2cc(C(=O)Nc3cccc(C)n3)c3cc(OC)c(OC)cc3c2=O)cc1 | 110% | 91% (inactive) | 110% (inactive) | 71.8% (inactive) | 64.4% (inactive) | -11.8% (inactive) | 76.2% | 64.4% | -5.47% (inactive) | 4.43% (inactive)
11 | Cn1cccc1C1NC(=O)c2c(sc3c2CCC(C(C)(C)C)C3)N1 (stereo not given) | 110% | 77.5% (inactive) | 110% (inactive) | 125% (inactive) | 90.4% (inactive) | -11% (inactive) | 101% | 90.4% | -9.86% (inactive) | 1.67% (inactive)
12 | O=S(=O)(c1ccccc1)c1nc(-c2cccs2)oc1NCC1CCCO1 (stereo not given) | 84.5% | 97% (inactive) | 84.5% (inactive) | 87.9% (inactive) | 99.7% (inactive) | -2.42% (inactive) | 102% | 99.7% | 2.67% (inactive) | 10.7% (inactive)
13 | CCN(CC)CCCn1c(=S)[nH]c2cc(Cl)ccc2c1=O | 101% | 96% (inactive) | 101% (inactive) | 106% (inactive) | 97% (inactive) | 6.63% (inactive) | 90.4% | 97% | -6.27% (inactive) | 1.8% (inactive)
14 | COC(=O)[C@H](C)NC(=O)NCc1ccc(F)cc1 | 102% | 95% (inactive) | 102% (inactive) | 102% (inactive) | 95.3% (inactive) | -8.8% (inactive) | 104% | 95.3% | -2.21% (inactive) | -1.43% (inactive)
15 | CC(=O)Nc1ccccc1-c1nc2ccc(C(=O)N3CCN(c4ccccc4)CC3)cc2[nH]c1=O | 99.5% | 88% (inactive) | 99.5% (inactive) | 86.2% (inactive) | 93.4% (inactive) | -1.66% (inactive) | 95% | 93.4% | -1.33% (inactive) | 1.15% (inactive)
16 | COc1ccc2nc(NC(=O)C3CCCN(S(=O)(=O)c4cccc5nsnc45)C3)sc2c1 (stereo not given) | 96.5% | 97.5% (inactive) | 96.5% (inactive) | 75% (inactive) | 83.1% (inactive) | -10.1% (inactive) | 93.2% | 83.1% | 4.53% (inactive) | -2.7% (inactive)
17 | CC1CN(Cc2nc3c(c(=O)[nH]c(=O)n3C)n2CC(N)=O)CC(C)O1 (stereo not given) | 99.5% | 97.5% (inactive) | 99.5% (inactive) | 88.6% (inactive) | 102% (inactive) | 9.96% (inactive) | 92.4% | 102% | 0.51% (inactive) | 0.67% (inactive)
18 | O=C(NCc1cccnc1)c1ccccn1 | 102% | 108% (inactive) | 102% (inactive) | 103% (inactive) | 110% (inactive) | 16.2% (inactive) | 93.9% | 110% | -4.8% (inactive) | -3.65% (inactive)
19 | Cc1ccc(-c2noc(C3CCCN(C(=O)c4ccc(F)cc4F)C3)n2)cc1 (stereo not given) | 99% | 94% (inactive) | 99% (inactive) | 87.4% (inactive) | 90% (inactive) | 1.88% (inactive) | 88.1% | 90% | -2.16% (inactive) | -9% (inactive)
20 | O=C(Nc1ccc2c(c1)nc1n2CCSC1)c1ccccc1 | 97% | 114% (inactive) | 97% (inactive) | 108% (inactive) | 92.7% (inactive) | 15.9% (inactive) | 76.8% | 92.7% | -0.26% (inactive) | -6% (inactive)
21 | COc1ccccc1OCCSc1nc2ccccc2c(=O)[nH]1 | 81.5% | 105% (inactive) | 81.5% (inactive) | 84.6% (inactive) | 95.2% (inactive) | 15.1% (inactive) | 80.1% | 95.2% | -3.97% (inactive) | -4% (inactive)
22 | O=C(Nc1ccncc1)c1cncc(Br)c1 | 78% | 95.5% (inactive) | 78% (inactive) | 114% (inactive) | 100% (inactive) | 4.04% (inactive) | 96.4% | 100% | -2.57% (inactive) | 1.5% (inactive)
23 | CCC(C)c1ccc(NC(=O)c2cccnc2)cc1 (stereo not given) | 93% | 106% (inactive) | 93% (inactive) | 81.6% (inactive) | 92.5% (inactive) | 5.06% (inactive) | 87.4% | 92.5% | -0.54% (inactive) | -1.64% (inactive)
24 | Cc1noc(C)c1S(=O)(=O)N1CCCC(C(=O)NCCc2ccc(Cl)cc2)C1 (stereo not given) | 89% | 82% (inactive) | 89% (inactive) | 98.1% (inactive) | 97.1% (inactive) | 5.35% (inactive) | 91.7% | 97.1% | -5.34% (inactive) | 4.76% (inactive)
25 | CCCCN(CC)S(=O)(=O)c1ccc2c(c1)CCCN2C(C)=O | 88% | 79.5% (inactive) | 88% (inactive) | 88.9% (inactive) | 104% (inactive) | 0.71% (inactive) | 103% | 104% | -2.37% (inactive) | 0.48% (inactive)
26 | CCc1ccccc1-n1c(SCC(=O)N2CCCC2)nnc1-c1ccccn1 | 106% | 99.5% (inactive) | 106% (inactive) | 123% (inactive) | 95.3% (inactive) | 1.95% (inactive) | 93.3% | 95.3% | 1.92% (inactive) | -6.03% (inactive)
27 | Cc1nc(-c2cccc(N)c2)cs1 | 103% | 94.5% (inactive) | 103% (inactive) | 84.3% (inactive) | 103% (inactive) | 6.14% (inactive) | 96.8% | 103% | -1.33% (inactive) | -2.3% (inactive)
28 | C=CCn1c(N)c(C(=O)NCCC2=CCCCC2)sc1=S | 85.5% | 92.5% (inactive) | 85.5% (inactive) | 44.6% (inactive) | 83.2% (inactive) | 7.14% (inactive) | 76% | 83.2% | -6.49% (inactive) | -0.95% (inactive)
29 | CCc1ccc2c(CN(CC)Cc3nc4ccccc4c(=O)[nH]3)cc(=O)oc2c1 | 86% | 73.5% (inactive) | 86% (inactive) | 75.4% (inactive) | 67.9% (inactive) | 36.3% (inactive) | 31.7% | 67.9% | -1.32% (inactive) | -7.27% (inactive)
